Source: PubChem BioAssay
The list is not random: actives were taken first. Their share in the collection is about 3.5%.
MrgX1 ag: agonists of human MrgX1 receptor, primary screen, HEK293 cells, Fluo-4 calcium flux. Mas-related G-protein coupled receptor member X1 (Homo sapiens), Q96LB2. Fluo-4 calcium fluorescence, agonist mode; active compounds read high. B-score at 10 µM. 0.44% of 310,000 active;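 active = calcium response B-score plate-corrected fluorescence ratio at least 3 library SD, with starting fluorescence B-score inside 5 SD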
Target sequence (Q96LB2 whole entry, looked up): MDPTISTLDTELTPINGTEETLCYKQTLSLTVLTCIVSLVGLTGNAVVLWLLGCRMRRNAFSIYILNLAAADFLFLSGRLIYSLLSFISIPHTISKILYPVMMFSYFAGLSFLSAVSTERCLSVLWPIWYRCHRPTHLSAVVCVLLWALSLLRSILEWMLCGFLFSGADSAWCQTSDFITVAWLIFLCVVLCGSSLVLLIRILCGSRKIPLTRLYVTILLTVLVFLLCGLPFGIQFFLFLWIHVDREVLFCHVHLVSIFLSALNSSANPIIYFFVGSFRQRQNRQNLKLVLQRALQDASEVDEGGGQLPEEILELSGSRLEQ
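times = overnight plating, then 30 min 37 °C plus 30 min room-temperature dye loading | assay system = stable human MrgX1 HEK293 cell line | input = fifteen thousand cells per well | signal = kinetic calcium dye fluorescence, Fluo-4 NW | dosing = compound delivered in addition one of three | read-out = B-scored fluorescence response ratio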
RGS4 act: RGS4 potentiators or activators, primary screen, cell-based, HEK293 M3R inducible RGS4, calcium flux; carbachol calcium flux Fluo4; active compounds read low; AID 463111, 2010; B-score at 10 µM; 0.92% of 310,000 active;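 active = B-score of the integrated calcium signal more than 4 SD below the library mean, with starting fluorescence not abnormally high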;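 also: negative B-score means reduced calcium response which marks RGS4 activation or potentiation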
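System: HEK293 FlpIn-TREx cells, stable M3R, doxycycline-inducible RGS4. Timing: overnight RGS4 induction, 30 min dye load 37 °C, 20 min compound RT. Also added: carbachol, ECmax concentration. Measured by: Fluo4 fluorescence kinetic imaging of calcium. Evaluation: integrated calcium ratio converted to B score.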
RGS4 block: RGS4 inhibitors, primary screen, cell-based, HEK293 M3R inducible RGS4, calcium flux; Regulator of G-protein signaling 4 (Homo sapiens), P49798; Fluo-4 calcium flux; active compounds read high; triggered by carbachol at its EC20; B-score at 10 µM; 0.45% of 310,000 active;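 active = B-score, a plate-corrected calcium signal, over three deviations above library mean, with baseline fluorescence within five deviations of library mean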;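 also: RGS4 expression induced by doxycycline in cells with stable M3 receptor; B-score is computed from the integrated fluorescence ratio over baseline after carbachol; higher B-score means a larger calcium signal and so more RGS4 inhibition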
Target sequence (P49798 whole entry, looked up): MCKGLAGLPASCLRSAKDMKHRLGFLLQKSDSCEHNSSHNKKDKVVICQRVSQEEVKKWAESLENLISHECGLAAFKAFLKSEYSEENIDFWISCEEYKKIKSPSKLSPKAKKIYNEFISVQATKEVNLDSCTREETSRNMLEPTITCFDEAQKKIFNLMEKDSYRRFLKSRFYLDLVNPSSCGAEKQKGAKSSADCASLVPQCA
MrgX1 PAM: positive allosteric modulators of MrgX1, primary screen, HEK293 cells, Fluo-4 calcium flux; FDSS; active compounds read high; 0.63% of 310,000 active; Mas-related G-protein coupled receptor member X1 (Homo sapiens), Q96LB2; B-score at 10 µM;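 active = plate-corrected calcium response at least 3 library SD above typical, normal starting fluorescence, not activating the receptor alone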;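 also: compound read alongside a low EC10 to EC30 dose of BAM8-22 agonist; peak minus trough fluorescence over baseline measured at the second addition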
MrgX1 antagonist: antagonists of human MrgX1 receptor, primary screen, HEK293 cells, Fluo-4 calcium flux. Mas-related G-protein coupled receptor member X1 (Homo sapiens), Q96LB2. BAM8-22 antagonism; active compounds read low. B-score at 10 µM. 1.3% of 310,000 active. AID 588676, 2011;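 active = calcium-response B-score plate-corrected more than 3 library SD below zero, starting fluorescence within 5 deviations, no agonist response on first addition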;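 also: peak minus trough fluorescence over baseline after final BAM8-22 challenge near maximal dose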
RGS4 activ val: reduced carbachol calcium response, RGS4-induced M3R cells, confirmation, RGS4 activator project, cell-based, HEK293 M3R/RGS4 inducible, calcium flux, duplicate. carbachol calcium flux Fluo4. inhibition, % at 10 µM. 89% of 1,100 active. shares compounds with RGS4 act;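 active = inhibition above 3 SD of the buffer control wells, cut at about 41% in these data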;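 also: signal is the integrated peak-minus-minimum Fluo4 fluorescence over baseline ratio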
RGS4 act ctr: counter-screen for RGS4 activators: effect in non-induced cells. shares compounds with RGS4 act. HEK293 M3R non-induced RGS4, Fluo4 calcium flux; after carbachol challenge at its EC90. inhibition, % at 10 µM. 82% of 1,100 active. AID 602283;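 active = inhibition exceeding 3 SD of buffer-only control wells, cut at about 26% in these data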;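 also: percent drop in integrated peak-minus-baseline over baseline Fluo4 ratio after carbachol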
Large screens that a line does not name were inactive (follow-up assays come after a bar, where shown).

Cc1cccc(NC(=O)C2CCN(S(=O)(=O)c3c(C)c(C)cc(C)c3C)CC2)n1	RGS4 act -11 | RGS4 activ val 90 | RGS4 act ctr 64
COc1ccc(CNC(=O)COc2cc(=O)n(C)c3ccccc23)cc1	none
COc1ccc(C(=O)NC2CC3CCCC(C2)N3Cc2ccccc2)c(OC)c1 (centres undefined)	none
COc1cccc(NC(=O)CN(C)C(=O)c2cc(-c3ccc(F)cc3)nc3ccccc23)c1	RGS4 act -7.63 | RGS4 activ val 85.5 | RGS4 act ctr 64.3
COc1ccc(N(CC(=O)NCCSc2ccc(C)cc2)S(=O)(=O)c2ccccc2)c(OC)c1	RGS4 act -12.3 | RGS4 activ val 73.0 | RGS4 act ctr inactive
COC(=O)c1cc2occc2n1Cc1nc(-c2cccc(Cl)c2)oc1C	RGS4 act -8.88 | RGS4 activ val 94.0 | RGS4 act ctr 82.8
Cc1c(C(=O)N2CCN(c3ccccc3)CC2)sc2ncnc(N3CCN(c4ccccn4)CC3)c12	RGS4 act -9.7 | RGS4 activ val 80 | RGS4 act ctr 48
Cc1cccn2c(=O)c3cc(C(=O)NCc4ccco4)c(=N)n(CCc4ccccc4)c3nc12	none (no result: RGS4 act, RGS4 block)
Cc1ccccc1OCC(=O)NC(C)c1ccccc1 (centres undefined)	none
COc1ccccc1C(CNc1ncnc2sc(C)c(C)c12)N(C)C (centres undefined)	RGS4 act -11 | RGS4 activ val 80 | RGS4 act ctr 42
COCCNC(=S)Nc1ccc2nc(N3CCOCC3)cc(C)c2c1	RGS4 act -11 | RGS4 activ val inactive | RGS4 act ctr inactive
CCN(Cc1ccccc1)c1ccc(/C=C(\C#N)c2ccccn2)cc1	none
CN(CCOc1ccc(Cl)cc1)C(=O)c1cc(-c2ccco2)nc2ccccc12	RGS4 act -8.5 | RGS4 activ val 91.0 | RGS4 act ctr 66.3
CCCCCCCOC(=O)c1ccc(OC(=O)c2cccnc2)cc1	RGS4 act -8.42 | RGS4 activ val 90.5 | RGS4 act ctr 58.8
CCc1cccc(NC(=O)C2CC2c2ccccc2)c1 (centres undefined)	none
CCOc1cc2sc(N3CCC(C(=O)NCCCN4CCCC4=O)CC3)nc2cc1Br	RGS4 act -9.4 | RGS4 activ val 48 | RGS4 act ctr 84
COc1cc(C(=O)Oc2cccc(Nc3ncnc4ccccc34)c2)cc(OC)c1OC	RGS4 act -12 | RGS4 activ val 92 | RGS4 act ctr 80
CCOC(=O)c1c(C(C)(C)C)oc2ccc(OCC#N)cc12	RGS4 act -8.8 | RGS4 activ val 92 | RGS4 act ctr 92
O=C(Nc1ccc(Cl)cc1)N(C1=NCCC1)c1ccc(OC(F)F)cc1	RGS4 act -10.2 | RGS4 activ val 92.5 | RGS4 act ctr 92.3
COc1ccc2c(c1)C=C(CN1CCC(CO)(CCc3ccccc3)CC1)CO2	RGS4 act -8 | RGS4 activ val 80 | RGS4 act ctr 84
CN1CCN(CC(O)(c2ccc(Cl)cc2)c2ccc(Cl)cc2)CC1	RGS4 act -10 | RGS4 activ val 92 | RGS4 act ctr 65
CC(C(=O)NCC1(c2ccccc2)CCCC1)N1CCCC1 (centres undefined)	RGS4 act -7.9 | RGS4 activ val 64 | RGS4 act ctr 84
CCCCn1c(N)c(N(Cc2ccccc2OC)C(=O)c2ccc(N3CCCC3=O)cc2)c(=O)[nH]c1=O	none
COc1ccc(-c2nc3cnccn3c2NCc2ccccc2)cc1SC1CCCCC1	RGS4 act -10.9 | RGS4 activ val 92.5 | RGS4 act ctr 85.8
Cc1ccc(NS(=O)(=O)c2cc(Br)cnc2N)cc1C	RGS4 act -8 | RGS4 activ val 94 | RGS4 act ctr 94
OCCCCNCc1ccc(OCc2ccccc2)cc1	RGS4 act -7.75 | RGS4 activ val 59.5 | RGS4 act ctr 83.8
Cc1ccc2c(c1)cc1c(=O)n(CC(=O)NCc3ccccn3)nc(C)n12	none
COc1cc2nc(Nc3ccc(C)c(C)c3)nc(N)c2cc1OC	RGS4 act -10 | RGS4 activ val 61 | RGS4 act ctr inactive
CCCC(O)(CCN1CCOCC1)c1ccc(Br)cc1 (centres undefined)	RGS4 act -9.04 | RGS4 activ val 91.0 | RGS4 act ctr 78.3
Cc1ccc2nc(SCC(=O)NCc3ccc4c(c3)OCO4)nc(=O)n2c1	none
CC(=O)Nc1ccc(NC(=O)COC(=O)CCCc2c[nH]c3ccccc23)cc1	none
O=C(Nc1ccc2c(c1)OCCO2)c1cccnc1	RGS4 act -8.07 | RGS4 activ val inactive | RGS4 act ctr inactive
O=C1CC(N2CCN(C/C=C/c3ccccc3)CC2)C(=O)N1Cc1cccs1 (centres undefined)	RGS4 act -7.91 | RGS4 activ val 93.5 | RGS4 act ctr 25.8
COc1ccc(NC(=O)CN(C)C(=O)c2cc(-c3ccc(OC)cc3)nc3ccccc23)cc1	RGS4 act -8.05 | RGS4 activ val 54.0 | RGS4 act ctr 83.8
O=[N+]([O-])c1ccc(N/N=C/c2cccs2)nc1	none
CCN(CC)S(=O)(=O)c1cc(NC(=O)C(C)N2CCN(c3ccccn3)CC2)ccc1C (centres undefined)	RGS4 act -9.1 | RGS4 activ val 64 | RGS4 act ctr inactive
CC(C)CC(C(=O)OCC(=O)c1c(N)n(C)c(=O)n(C)c1=O)N1C(=O)C2CC=CCC2C1=O (centres undefined)	none
CC(=O)N1CCN=C1SCc1cccc(C)c1	none
CCc1noc(C)c1C(=O)N(CC)c1nc2c(C)cccc2s1	none
O=Cc1ccc(OC(=O)/C=C/c2ccccc2)cc1	none
COc1cccc([C@@H]2CC=C(C(=O)O)[C@H](c3ccc(Cl)cc3)N2S(=O)(=O)c2ccc(C)cc2)c1	none (no result: RGS4 act, RGS4 block)
N=c1c2c(-c3ccccc3)c(-c3ccccc3)oc2ncn1CCN1CCOCC1	RGS4 act -8.96 | RGS4 activ val 58.5 | RGS4 act ctr 83.8
CCCCCCNCc1c(F)cccc1Cl	none
Cc1ccc(OCC(=O)NCCNC(=O)c2cnccn2)cc1C	none (no result: MrgX1 ag, MrgX1 PAM, MrgX1 antagonist)
O=C(c1cccc(-c2ccc(O)cc2)c1)N1CCN(c2ccc(F)cc2)CC1	none
O=C(COC(=O)c1ccccc1-n1cnnn1)c1ccc(F)cc1	none
